Source: PubChem
PglD inh: inhibitors of Campylobacter jejuni PglD acetyltransferase. inhibition, % at 12.5 µM. purified PglD enzyme, DTNB colorimetric CoA detection. 0.098% of 360,000 active; in the data active = inhibition above about 16%, passing the limit was not always enough
Rtt109 HAT inh: C. albicans Rtt109 histone acetyltransferase inhibition | Q5AAJ8 | AID 540336 | 0.16% of 330,000 active | inhibition, % at 34.9 µM | purified Rtt109/Vps75, ThioGlo CoA-SH fluorescence, 4 h;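 active = inhibition of at least 50% in every replicate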
Target sequence (Q5AAJ8 whole entry, looked up): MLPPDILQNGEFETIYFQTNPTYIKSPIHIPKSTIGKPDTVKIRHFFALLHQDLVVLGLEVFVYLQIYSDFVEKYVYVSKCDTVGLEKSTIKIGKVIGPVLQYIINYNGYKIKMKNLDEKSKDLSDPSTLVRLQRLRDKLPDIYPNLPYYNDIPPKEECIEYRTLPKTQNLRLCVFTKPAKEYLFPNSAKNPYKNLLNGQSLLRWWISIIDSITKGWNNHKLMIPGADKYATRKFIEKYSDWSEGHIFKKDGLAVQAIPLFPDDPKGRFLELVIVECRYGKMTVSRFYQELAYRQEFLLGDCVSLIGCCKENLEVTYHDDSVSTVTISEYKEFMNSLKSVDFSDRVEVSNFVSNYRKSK
Env fusion inh: blocks HIV Env-driven cell-cell fusion. HeLa-JRFL Env/CEM21 cell fusion, luciferase. inhibition, % at 12.3 µM. 1.1% of 360,000 active;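 active = mean replicate inhibition score of at least 50 and every replicate individually at or above 50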;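 also: 0% = plate neutral controls and 100% = maraviroc near 300 nM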
SR-BI DiI inh: mouse SR-BI HDL lipid transfer inhibition; 0.96% of 320,000 active; ldlA[mSR-BI] CHO cells, DiI-HDL uptake fluorescence, 3 h; AID 488896; inhibition, % at 12.5 µM; Q61009;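 active = mean replicate inhibition of at least 70% and a set share of replicates each scoring 70 or more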;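 also: 0% = median of neutral control wells and 100% = median of positive control wells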
N-glyco inh: N-linked glycosylation inhibition | D54 ERlucT glycosylation luciferase reporter, 24 h; percent of 100 nM tunicamycin response | reporter increase, % at 12.5 µM | 0.23% of 360,000 active;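 active = mean luciferase reporter signal, scaled so untreated is 0 and the glycosylation-blocking control 100, at or above a set limit in every replicate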;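 also: luciferase carries N-glycosylation sites so blocking glycosylation raises the light; 0% = median of neutral control wells and 100% = median of 100 nM tunicamycin wells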
SR-BI uptake up: activators of SR-BI mediated HDL lipid uptake. CHO ldlA[mSR-BI] cells, DiI-HDL uptake fluorescence, 3 h; 100 = double the neutral-control signal. activation, % at 12.5 µM. 0.096% of 320,000 active;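 active = mean replicate activation of at least 60% and every replicate at or above 60%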;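 also: 0% = median plate neutral-control signal and 100% = twice that signal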
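material = CHO ldlA[mSR-BI] cells | medium = Ham's F12 with 0.5% BSA, HEPES 25 mM, pH 7.4 | reagent = fluorescent DiI-HDL, 10 µg/mL final | compound dosing = single-point compound dose | incubation = 3 h, 37 °C | measured by = bottom-read fluorescence, 550/595 nm | measure = HDL uptake via cellular fluorescence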
Starred values were filed as active, the others as inactive; ? = inconclusive; nt = no result shown; ! = a repeat was not active; [ ] = dose if it differs, or a comment. The list is not random: actives were taken first. Their share in the collection is about 1.9%.

SMILES | PglD inh | Rtt109 HAT inh | Env fusion inh | SR-BI DiI inh | N-glyco inh | SR-BI uptake up
Cc1cc(C(=O)Nc2ccc(C(=O)O)cc2)c(C)o1 | 13 | 0 | -14 | -9 | 0 | 9
CC1(C)Cc2ccccc2C(/C(=N\Nc2cccc(Cl)c2)C(N)=O)=N1 | nt | 4 | 82* | 35 | -4 | -35
O=C(NCc1ccco1)c1cc2nc(-c3ccc4c(c3)OCO4)cc(C(F)(F)F)n2n1 | 0 | 4 | -5 | 72* | -1 | -72
C[C@H]1CCCCO[C@H](CN(C)C(=O)Nc2cccc3ccccc23)[C@@H](C)CN([C@@H](C)CO)C(=O)c2cc(NC(=O)Nc3ccc(C(F)(F)F)cc3)ccc2O1 | 0 | nt | 11[16.7 µM] | nt | nt | nt
COc1cc(C2=NOC(C(=O)NCc3cccnc3)C2)cc(OC)c1OC (stereo not given) | -5 | 3 | -9 | ? | 3 | -70
N#C/C(=C\c1ccc(N2CCCCC2)o1)C(N)=O | nt | -2 | 57* | -6 | 1 | 6
Cc1cccc(-c2cc(C(=O)Nc3c(C)n(C)n(-c4ccccc4)c3=O)c3ccccc3n2)c1 | 2 | 5 | -150 | 58 | 0 | -58
COC(=O)C[C@H]1C=C[C@H](NC(=O)c2ccccn2)[C@@H](CO)O1 | nt | nt | 72* | nt | nt | nt
COc1ccc(C2=NOC(Cn3nc(C(=O)NCc4cccc(Br)c4)cc3-c3ccccc3)C2)cc1 (stereo not given) | -2 | 5 | 85* | 20 | -9 | -20
CC(=O)NC[C@@H]1[C@H](c2ccc(-c3cccc(F)c3)cc2)[C@@H](CO)N1C(C)=O | -2 | nt | nt | nt | nt | nt
COc1cc2nc(NC(=O)c3ccccc3)[nH]c(=O)c2cc1OC | 7 | 12 | -38 | 69 | 3 | -69
COc1ccc(-c2oc3ccc(N4CCOCC4)cc3c2/C=C/c2ccc(OC)c(OC)c2)cc1 | -8 | -9 | 39 | 13 | 0 | -13
CN1CCC(NC(=O)c2cccc(Oc3ccccc3)c2)CC1 | 3 | -4 | -8 | -2 | -1 | 2
Cc1nc(SCC(=O)Nc2nc3ccccc3s2)c(C#N)c(C)c1C | nt | -2 | 63* | 0 | -23 | 0
COc1ccc(NC(=O)c2ccc(NC(=O)c3ccco3)cc2)c(OC)c1 | 4 | -5 | 5 | 82* | -1 | -82
CCOc1ccc(-c2csc(NC(=O)c3cccc(N4C(=O)CCC4=O)c3)n2)cc1 | -1 | 14 | 10 | 90* | 0 | -90
Cc1ccc2cc3cc(C(=O)NCCN4CCOCC4)oc3nc2c1 | 3 | 16 | 59* | 8 | 0 | -8
O=C(N/N=C/c1c(O)ccc2ccccc12)c1ccc(CO)nc1 | -8 | -7 | -3 | 43 | -10 | -43
COc1ccc(NC(=O)N(C)C[C@@H]2OCc3ccccc3-c3ccccc3C(=O)N([C@H](C)CO)C[C@@H]2C)cc1 | 0 | nt | nt | nt | nt | nt
COc1ccc2c3c([nH]c2c1)[C@@H](CO)N(Cc1ccccc1)CC31CN(C(=O)c2cccnc2)C1 | nt | nt | -36[16.7 µM] | nt | nt | nt
CCN(CC)C(=O)C1CCCN(c2ccccc2[N+](=O)[O-])C1 (stereo not given) | nt | -18 | 2 | 79* | -1 | -79
CCC(=O)N(C)C[C@H]1Oc2ncc(Br)cc2C(=O)N([C@@H](C)CO)C[C@H]1C | -1 | nt | -3[16.7 µM] | nt | nt | nt
COCC(C)n1c(-c2ccc3c(c2)NC(=O)CO3)csc1=Nc1ccc(OC(F)F)cc1 (stereo not given) | 2 | 1 | 83*! | 55 | -9 | -55
CCOc1ccccc1N(C(=O)CNC(=O)c1ccco1)C(C(=O)NC1CCCC1)c1cccnc1 (stereo not given) | 1 | 4 | 77* | -3 | 0 | 3
O=C(O/N=C\c1ccc(N2CCCCC2)c([N+](=O)[O-])c1)c1cccc(Cl)c1 | nt | -10 | nt | 45 | 0 | -45
SMILES | PglD inh | Rtt109 HAT inh | Env fusion inh | SR-BI DiI inh | N-glyco inh | SR-BI uptake up
C[C@@H]1CN([C@H](C)CO)C(=O)c2cccc(NC(=O)Nc3ccc(C(F)(F)F)cc3)c2O[C@H]1CN(C)C(=O)Nc1cccc2ccccc12 | -3 | nt | 78*[16.7 µM] | nt | nt | nt
Cc1ccc(CNC(=O)c2ccc3c(=O)c(O)c(-c4ccc(C)cc4)[nH]c3c2)cc1 | -2 | -7 | 57* | 23 | -12 | -23
COc1ccc(CCC(=O)Nc2cc([N+](=O)[O-])ccc2OC)cc1 | nt | -3 | 5 | 74* | 1 | -74
C[C@@H]1CN([C@H](C)CO)C(=O)c2ccccc2-c2ccccc2CO[C@H]1CN(C)C(=O)[C@H](C)c1ccccc1 | -1 | nt | 4[16.7 µM] | nt | nt | nt
OC1(c2ccc(OC(F)F)cc2)CSC(=Nc2cccnc2)N1C1CC1 (stereo not given) | -3 | -3 | 75* | -21 | -3 | 21
Cc1ccc(Nc2nc(N)nc(CN3CCN(Cc4ccc5c(c4)OCO5)CC3)n2)cc1C | nt | -1 | -3 | 11 | 0 | -11
Oc1ccc2ccccc2c1/C=N/Nc1ccccc1 | nt | 3 | nt | -13 | 6 | 13
Cc1ccc2[nH]c3c(N4CCN(Cc5ccc6c(c5)OCO6)CC4)ncnc3c2c1 | nt | nt | 40 | nt | nt | nt
Cc1nn(-c2ccccc2)c(N2CCCC2)c1/C=N/NC(=O)c1cc(-c2ccccn2)nc2ccccc12 | nt | 5 | nt | 64 | -1 | -64
Cc1ccc(NC(=O)c2sc(Cl)nc2C)c(C)c1 | -3 | -6 | -29 | 16 | 1 | -16
C[C@@H]1CN([C@H](C)CO)C(=O)Cc2cc(NS(=O)(=O)c3cn(C)cn3)ccc2O[C@H]1CN(C)C(=O)Nc1ccccc1 | 1 | nt | 12[16.7 µM] | nt | nt | nt
O=[N+]([O-])c1cccc(-c2ccc(C(=S)N3CCOCC3)o2)c1 | 5 | nt | -137 | 60 | -7 | -60
Cc1onc(-c2c(Cl)cccc2Cl)c1NC(=O)NN(C)C | -4 | -2 | 14 | -10 | 0 | 10
COc1ccc(C=C(c2ccc(OC)cc2)c2ccc(OC)cc2)cc1 | 0 | -2 | nt | 72* | -2 | -72
CCCn1c(C)cc(C(=O)CN2C(=O)c3ccccc3S2(=O)=O)c1C | 0 | nt | 67* | nt | -17 | nt
O=C(c1cccnc1)N1C[C@@H]2[C@H](c3ccccc31)[C@H](CO)N2C(=O)C1CCOCC1 | -1 | nt | nt | nt | nt | nt
CCn1c(-c2ccc(C)cc2)nn(CC(=O)NCCc2ccccc2)c1=S | nt | 0 | 76* | -47 | -10 | 47
Cc1ccc(S(=O)(=O)NCc2ccccc2)cc1C(=O)N1CCCCCCC1 | -5 | 0 | 66* | -9 | -1 | 9
Cc1ccc(S(=O)(=O)c2nc(-c3ccccc3Cl)oc2N(C)C)cc1 | -42 | 0 | 56* | 37 | 14 | -37
CCOc1ccccc1NC(=O)c1ccc(S(=O)(=O)N2CCCCC2)cc1 | 4 | 15 | 2 | 76* | -5 | -76
